Test results published in ChEMBL document CHEMBL2434857, “Imidazopyridazines as potent inhibitors of Plasmodium falciparum calcium-dependent protein kinase 1 (PfCDPK1): Preparation and evaluation of pyrazole linked analogues” (Bioorg Med Chem Lett, 2013).
Values belong to the molecule of their own block, whether it stands above or below them. The source made the active and inactive calls. No cut-off for these calls is given here.

Assays:
[1] = Inhibition of full length recombinant Plasmodium falciparum CDPK1 using MTIP as substrate assessed as amount of ATP remaining after 1 hr by luminescence assay
[2] = Lipophilicity, log D of the compound in octanol-phosphate buffered saline at 100 uM after 12 hrs by shake flask method; type: physicochemical
Plasmodium falciparum = experiment: Antiparasitic activity against Plasmodium falciparum assessed as parasite growth inhibition after 48 hrs by hydroethidine staining-based flow cytometric analysis; type: functional, organism-based
In short: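 Compounds diluted into 2% DMSO were added to cultured parasites 24 h post-invasion and incubated under static conditions. Cells were harvested 48 h later and stained for parasite DNA with hydroethidine for flow cytometry. Growth inhibition (%) = (1 − parasitaemia of treated culture / parasitaemia of control culture) × 100, and EC50 was derived from it.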

[3] = biological target: Myosin light chain kinase, smooth muscle (Homo sapiens) (UniProt Q15746); experiment: Inhibition of human SmMLCK at 1 uM
[4] = biological target: Serine/threonine-protein kinase pim-1 (Homo sapiens) (UniProt P11309); experiment: Inhibition of human PIM1 at 1 uM
Chain of Serine/threonine-protein kinase pim-1 (Homo sapiens) (P11309 whole entry, looked up): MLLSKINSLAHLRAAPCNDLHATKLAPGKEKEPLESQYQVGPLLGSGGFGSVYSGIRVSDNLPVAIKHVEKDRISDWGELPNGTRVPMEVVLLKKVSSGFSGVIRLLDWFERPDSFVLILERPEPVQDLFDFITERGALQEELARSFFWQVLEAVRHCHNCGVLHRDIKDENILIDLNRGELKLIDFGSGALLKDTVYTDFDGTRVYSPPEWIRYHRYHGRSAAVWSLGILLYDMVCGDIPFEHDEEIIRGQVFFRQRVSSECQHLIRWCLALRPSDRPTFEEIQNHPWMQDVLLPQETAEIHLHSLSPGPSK

Homo sapiens [5] = species: Homo sapiens; experiment: Inhibition of human VEGFR at 1 uM
[6] = biological target: NUAK family SNF1-like kinase 1 (Homo sapiens) (UniProt O60285); experiment: Inhibition of human NUAK1 at 1 uM
[7] = biological target: Misshapen-like kinase 1 (Homo sapiens) (UniProt Q8N4C8); experiment: Inhibition of human MINK1 at 1 uM
[8] = biological target: Casein kinase II (Homo sapiens) (UniProt P67870+P68400+P19784); experiment: Inhibition of human CK2 at 1 uM; type: protein-complex assay
[9] = biological target: MAP kinase-interacting serine/threonine-protein kinase 1 (Homo sapiens) (UniProt Q9BUB5); experiment: Inhibition of human MNK1 at 1 uM
Chain of MAP kinase-interacting serine/threonine-protein kinase 1 (Homo sapiens) (Q9BUB5 whole entry, looked up): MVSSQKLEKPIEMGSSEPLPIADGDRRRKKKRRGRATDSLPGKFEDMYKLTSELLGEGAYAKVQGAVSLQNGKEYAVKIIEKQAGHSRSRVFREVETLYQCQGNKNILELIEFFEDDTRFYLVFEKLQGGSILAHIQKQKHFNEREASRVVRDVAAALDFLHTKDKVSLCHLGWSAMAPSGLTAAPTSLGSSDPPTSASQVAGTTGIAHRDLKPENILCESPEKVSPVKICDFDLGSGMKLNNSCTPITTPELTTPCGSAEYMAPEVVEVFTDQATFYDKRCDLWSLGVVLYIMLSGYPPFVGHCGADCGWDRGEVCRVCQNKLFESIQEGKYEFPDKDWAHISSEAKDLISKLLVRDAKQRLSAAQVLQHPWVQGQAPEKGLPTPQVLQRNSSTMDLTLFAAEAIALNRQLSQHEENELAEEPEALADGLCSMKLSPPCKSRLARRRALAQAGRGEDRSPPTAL

[10] = biological target: Phosphorylase kinase (Homo sapiens) (UniProt P15735+P46020+P46019+Q93100+Q16816); experiment: Inhibition of human PHK at 1 uM; type: protein-complex assay
[11] = biological target: Ephrin type-A receptor 2 (Homo sapiens) (UniProt P29317); experiment: Inhibition of human EPHA2 at 1 uM
[12] = biological target: Proto-oncogene tyrosine-protein kinase Src (Homo sapiens) (UniProt P12931); experiment: Inhibition of human SRC at 1 uM
Chain of Proto-oncogene tyrosine-protein kinase Src (Homo sapiens) (P12931 2-536 limits assumed): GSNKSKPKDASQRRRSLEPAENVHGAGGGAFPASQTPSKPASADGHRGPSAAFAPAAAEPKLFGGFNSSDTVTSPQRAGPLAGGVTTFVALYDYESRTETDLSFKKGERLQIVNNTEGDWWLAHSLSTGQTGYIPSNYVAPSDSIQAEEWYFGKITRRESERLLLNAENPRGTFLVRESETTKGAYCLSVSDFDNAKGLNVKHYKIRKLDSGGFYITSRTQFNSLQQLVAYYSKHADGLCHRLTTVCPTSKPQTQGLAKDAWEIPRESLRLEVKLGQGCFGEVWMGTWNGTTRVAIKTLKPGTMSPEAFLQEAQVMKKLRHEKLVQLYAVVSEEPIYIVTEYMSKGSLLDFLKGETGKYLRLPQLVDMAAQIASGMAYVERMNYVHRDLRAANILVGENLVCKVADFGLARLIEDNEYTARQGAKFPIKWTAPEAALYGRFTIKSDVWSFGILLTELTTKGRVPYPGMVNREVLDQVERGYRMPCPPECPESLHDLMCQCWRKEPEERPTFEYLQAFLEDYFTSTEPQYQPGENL

[13] = biological target: Serine/threonine-protein kinase 3 (Homo sapiens) (UniProt Q13188); experiment: Inhibition of human MST2 at 1 uM
[14] = biological target: Tyrosine-protein kinase BTK (Homo sapiens) (UniProt Q06187); experiment: Inhibition of human BTK at 1 uM
[15] = biological target: Mitogen-activated protein kinase kinase kinase 11 (Homo sapiens) (UniProt Q16584); experiment: Inhibition of human MLK3 at 1 uM
Chain of Mitogen-activated protein kinase kinase kinase 11 (Homo sapiens) (Q16584 whole entry, looked up): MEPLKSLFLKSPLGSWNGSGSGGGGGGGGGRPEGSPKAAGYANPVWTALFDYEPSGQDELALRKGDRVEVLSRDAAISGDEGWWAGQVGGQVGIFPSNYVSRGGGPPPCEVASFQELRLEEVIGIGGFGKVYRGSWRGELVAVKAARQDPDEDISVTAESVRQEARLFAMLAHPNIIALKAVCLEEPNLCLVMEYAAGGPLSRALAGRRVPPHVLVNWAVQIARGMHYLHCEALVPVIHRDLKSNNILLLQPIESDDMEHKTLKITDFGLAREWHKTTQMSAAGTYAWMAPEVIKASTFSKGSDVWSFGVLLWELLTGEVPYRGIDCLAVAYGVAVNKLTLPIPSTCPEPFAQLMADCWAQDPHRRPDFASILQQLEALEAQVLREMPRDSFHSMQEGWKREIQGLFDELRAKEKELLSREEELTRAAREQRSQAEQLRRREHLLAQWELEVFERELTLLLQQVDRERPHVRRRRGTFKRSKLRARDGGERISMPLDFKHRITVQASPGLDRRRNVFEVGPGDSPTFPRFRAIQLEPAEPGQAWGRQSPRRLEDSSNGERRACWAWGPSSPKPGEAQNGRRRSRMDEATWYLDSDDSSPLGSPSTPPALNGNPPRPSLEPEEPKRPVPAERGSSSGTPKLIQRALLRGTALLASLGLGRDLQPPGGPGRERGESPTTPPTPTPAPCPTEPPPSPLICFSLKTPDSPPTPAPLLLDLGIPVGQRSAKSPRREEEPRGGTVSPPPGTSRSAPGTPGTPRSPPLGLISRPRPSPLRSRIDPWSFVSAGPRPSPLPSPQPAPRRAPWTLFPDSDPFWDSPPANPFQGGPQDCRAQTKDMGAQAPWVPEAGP

[16] = biological target: Receptor tyrosine-protein kinase erbB-4 (Homo sapiens) (UniProt Q15303); experiment: Inhibition of human HER4 at 1 uM
[17] = biological target: Rho-associated protein kinase 2 (Homo sapiens) (UniProt O75116); experiment: Inhibition of human ROCK2 at 1 uM
[18] = biological target: Serine/threonine-protein kinase Chk1 (Homo sapiens) (UniProt O14757); experiment: Inhibition of human CHK1 at 1 uM
[19] = biological target: Tyrosine-protein kinase Yes (Homo sapiens) (UniProt P07947); experiment: Inhibition of human YES1 at 1 uM
Chain of Tyrosine-protein kinase Yes (Homo sapiens) (P07947 2-543 limits assumed): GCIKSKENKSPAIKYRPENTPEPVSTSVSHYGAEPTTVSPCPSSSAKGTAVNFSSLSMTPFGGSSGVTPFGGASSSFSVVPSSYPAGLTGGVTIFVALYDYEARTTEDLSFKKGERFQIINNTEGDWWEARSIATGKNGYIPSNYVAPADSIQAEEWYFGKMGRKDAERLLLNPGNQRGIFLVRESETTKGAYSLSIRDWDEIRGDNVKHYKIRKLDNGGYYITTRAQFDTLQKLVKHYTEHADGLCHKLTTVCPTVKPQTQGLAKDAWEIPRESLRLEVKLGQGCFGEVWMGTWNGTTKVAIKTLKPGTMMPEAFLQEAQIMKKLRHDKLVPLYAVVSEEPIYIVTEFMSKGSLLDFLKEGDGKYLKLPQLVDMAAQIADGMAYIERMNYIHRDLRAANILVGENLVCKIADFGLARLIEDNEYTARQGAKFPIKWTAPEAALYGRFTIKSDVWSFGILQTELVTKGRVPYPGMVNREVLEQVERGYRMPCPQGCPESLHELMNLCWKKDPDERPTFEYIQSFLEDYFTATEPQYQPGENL

[20] = biological target: Interleukin-1 receptor-associated kinase 4 (Homo sapiens) (UniProt Q9NWZ3); experiment: Inhibition of human IRAK4 at 1 uM
[21] = biological target: Dual specificity tyrosine-phosphorylation-regulated kinase 1A (Homo sapiens) (UniProt Q13627); experiment: Inhibition of human DRYK1A at 1 uM
[22] = biological target: Maternal embryonic leucine zipper kinase (Homo sapiens) (UniProt Q14680); experiment: Inhibition of human MELK at 1 uM
[23] = biological target: Serine/threonine-protein kinase BRSK2 (Homo sapiens) (UniProt Q8IWQ3); experiment: Inhibition of human BRSK2 at 1 uM
[24] = biological target: MAP kinase-interacting serine/threonine-protein kinase 2 (Homo sapiens) (UniProt Q9HBH9); experiment: Inhibition of human MNK2 at 1 uM
[25] = biological target: Serine/threonine-protein kinase N2 (Homo sapiens) (UniProt Q16513); experiment: Inhibition of human PRK2 at 1 uM
Homo sapiens [26] = species: Homo sapiens; experiment: Inhibition of human CK1 at 1 uM
[27] = biological target: Ribosomal protein S6 kinase alpha-1 (Homo sapiens) (UniProt Q15418); experiment: Inhibition of human RSK1 at 1 uM
[28] = biological target: Mitogen-activated protein kinase kinase kinase 9 (Homo sapiens) (UniProt P80192); experiment: Inhibition of human MLK1 at 1 uM
Chain of Mitogen-activated protein kinase kinase kinase 9 (Homo sapiens) (P80192 whole entry, looked up): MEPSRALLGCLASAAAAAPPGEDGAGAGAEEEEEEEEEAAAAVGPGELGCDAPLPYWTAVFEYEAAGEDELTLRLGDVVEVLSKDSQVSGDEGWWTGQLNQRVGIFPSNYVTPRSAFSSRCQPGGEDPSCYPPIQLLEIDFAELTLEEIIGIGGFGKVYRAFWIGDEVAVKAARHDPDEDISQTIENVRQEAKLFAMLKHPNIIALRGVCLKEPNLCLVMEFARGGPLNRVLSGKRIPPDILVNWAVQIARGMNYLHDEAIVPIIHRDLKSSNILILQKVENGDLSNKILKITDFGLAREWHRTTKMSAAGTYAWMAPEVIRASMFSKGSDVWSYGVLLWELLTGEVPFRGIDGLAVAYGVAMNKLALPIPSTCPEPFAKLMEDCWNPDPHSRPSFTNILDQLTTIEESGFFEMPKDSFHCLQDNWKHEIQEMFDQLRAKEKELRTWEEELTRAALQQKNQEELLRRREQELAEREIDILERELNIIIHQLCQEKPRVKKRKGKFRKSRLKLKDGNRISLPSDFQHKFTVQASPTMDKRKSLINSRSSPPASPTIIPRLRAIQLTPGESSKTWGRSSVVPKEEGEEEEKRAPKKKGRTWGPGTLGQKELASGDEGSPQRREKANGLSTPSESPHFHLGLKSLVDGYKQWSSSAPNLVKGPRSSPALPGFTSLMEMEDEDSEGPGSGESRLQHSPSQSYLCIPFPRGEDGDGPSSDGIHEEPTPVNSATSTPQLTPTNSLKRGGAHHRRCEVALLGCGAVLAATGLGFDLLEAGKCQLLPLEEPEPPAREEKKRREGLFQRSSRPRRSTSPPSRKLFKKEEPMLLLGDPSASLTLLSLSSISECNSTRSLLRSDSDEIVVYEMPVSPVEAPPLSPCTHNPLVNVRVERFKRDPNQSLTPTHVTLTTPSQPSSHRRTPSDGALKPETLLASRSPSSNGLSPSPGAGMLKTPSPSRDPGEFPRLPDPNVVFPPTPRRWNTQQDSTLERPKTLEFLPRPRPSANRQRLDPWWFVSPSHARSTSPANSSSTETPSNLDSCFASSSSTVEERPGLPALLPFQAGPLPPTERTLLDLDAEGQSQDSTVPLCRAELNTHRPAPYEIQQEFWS

[29] = biological target: Serine/threonine-protein kinase PAK 4 (Homo sapiens) (UniProt O96013); experiment: Inhibition of human PAK4 at 1 uM
[30] = biological target: MAP/microtubule affinity-regulating kinase 3 (Homo sapiens) (UniProt P27448); experiment: Inhibition of human MARK3 at 1 uM
[31] = biological target: Mitogen-activated protein kinase kinase kinase kinase 2 (Homo sapiens) (UniProt Q12851); experiment: Inhibition of human GCK at 1 uM
Chain of Mitogen-activated protein kinase kinase kinase kinase 2 (Homo sapiens) (Q12851 whole entry): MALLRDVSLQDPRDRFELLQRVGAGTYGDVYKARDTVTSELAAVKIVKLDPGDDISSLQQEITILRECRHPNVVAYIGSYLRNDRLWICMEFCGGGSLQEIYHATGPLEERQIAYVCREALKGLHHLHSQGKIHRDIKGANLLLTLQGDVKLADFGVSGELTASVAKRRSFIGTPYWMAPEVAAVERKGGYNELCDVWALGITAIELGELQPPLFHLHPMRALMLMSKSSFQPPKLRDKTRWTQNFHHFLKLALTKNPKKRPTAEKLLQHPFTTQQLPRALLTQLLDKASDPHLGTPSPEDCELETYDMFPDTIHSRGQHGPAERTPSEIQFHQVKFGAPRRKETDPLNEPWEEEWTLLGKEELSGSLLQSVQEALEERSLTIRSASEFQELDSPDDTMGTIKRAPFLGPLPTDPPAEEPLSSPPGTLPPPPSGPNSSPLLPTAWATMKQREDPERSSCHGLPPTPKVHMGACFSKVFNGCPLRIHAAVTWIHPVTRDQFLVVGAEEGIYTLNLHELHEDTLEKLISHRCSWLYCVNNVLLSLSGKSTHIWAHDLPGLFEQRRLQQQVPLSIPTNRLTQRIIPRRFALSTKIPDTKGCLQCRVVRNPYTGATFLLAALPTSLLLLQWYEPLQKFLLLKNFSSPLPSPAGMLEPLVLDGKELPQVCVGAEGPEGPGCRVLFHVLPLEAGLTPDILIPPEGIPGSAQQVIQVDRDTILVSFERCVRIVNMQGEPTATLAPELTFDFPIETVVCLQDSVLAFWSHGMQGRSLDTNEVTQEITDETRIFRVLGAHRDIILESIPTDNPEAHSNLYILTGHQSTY

[32] = biological target: Aurora kinase B (Homo sapiens) (UniProt Q96GD4); experiment: Inhibition of human Aurora kinase B at 1 uM
Chain of Aurora kinase B (Homo sapiens) (Q96GD4 whole entry): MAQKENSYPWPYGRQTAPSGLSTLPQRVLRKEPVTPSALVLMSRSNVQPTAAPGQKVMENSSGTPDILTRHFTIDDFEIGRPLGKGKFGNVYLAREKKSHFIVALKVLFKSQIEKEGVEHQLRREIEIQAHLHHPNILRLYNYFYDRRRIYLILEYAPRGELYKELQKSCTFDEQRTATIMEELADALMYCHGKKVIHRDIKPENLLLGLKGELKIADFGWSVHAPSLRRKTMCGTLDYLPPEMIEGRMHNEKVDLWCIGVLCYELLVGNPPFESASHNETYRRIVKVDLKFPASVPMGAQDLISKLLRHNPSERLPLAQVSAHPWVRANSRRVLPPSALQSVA

[33] = biological target: Tyrosine-protein kinase Lck (Homo sapiens) (UniProt P06239); experiment: Inhibition of human LCK at 1 uM
[34] = biological target: Fibroblast growth factor receptor 1 (Homo sapiens) (UniProt P11362); experiment: Inhibition of human FGFR1 at 1 uM
[35] = biological target: Ribosomal protein S6 kinase alpha-5 (Homo sapiens) (UniProt O75582); experiment: Inhibition of human MSK1 at 1 uM
[36] = biological target: Serine/threonine-protein kinase Chk2 (Homo sapiens) (UniProt O96017); experiment: Inhibition of human CHK2 at 1 uM
[37] = biological target: Serine/threonine-protein kinase D1 (Homo sapiens) (UniProt Q15139); experiment: Inhibition of human PKD1 at 1 uM
[38] = Apparent permeability of the compound at 50 to 200 uM after 5 hrs by PAMPA; type: ADME

Compound: CN1CCC(Nc2ccc3ncc(-c4cnn(C5CCCC5)c4)n3n2)CC1
IC50 [1]: 1980 nM

Compound: CN1CCC(Nc2ccc3ncc(-c4cnn(-c5ccc(F)cc5)c4)n3n2)CC1
logD at 12 h, 100 µM [2]: 2.8
IC50 [1]: 45 nM
EC50 (Plasmodium falciparum): 561 nM

Compound: CN1CCC(Nc2ccc3ncc(-c4cnn(-c5ccc(C#N)cc5)c4)n3n2)CC1
inhibition [3]: Active
inhibition [4]: Active
inhibition (Homo sapiens [5]): Active
inhibition [6]: Active
inhibition [7]: Active
inhibition [8]: Active
inhibition [9]: Active
inhibition [10]: Active
inhibition [11]: Active
inhibition [12]: Active
inhibition [13]: Active
inhibition [14]: Active
inhibition [15]: Active
inhibition [16]: Active
inhibition [17]: Active
inhibition [18]: Active
inhibition [19]: Active
inhibition [20]: Active
inhibition [21]: Active
inhibition [22]: Active
inhibition [23]: Active
inhibition [24]: Active
inhibition [25]: Active
inhibition (Homo sapiens [26]): Active
inhibition [27]: Active
inhibition [28]: Active
inhibition [29]: Active
inhibition [30]: Active
inhibition [31]: Active

Compound: c1ccc(-n2cc(-c3cnc4ccc(NC5CCNCC5)nn34)cn2)cc1
inhibition [3]: Active
inhibition [4]: Active
inhibition (Homo sapiens [5]): Active
inhibition [6]: Active
inhibition [7]: Active
inhibition [9]: Active
inhibition [11]: Active
inhibition [12]: Active
inhibition [15]: Active
inhibition [16]: Active
inhibition [18]: Active
inhibition [32]: Active
inhibition [33]: Active
inhibition [34]: Active
inhibition [19]: Active
inhibition [20]: Active
inhibition [35]: Active
inhibition [25]: Active
inhibition [36]: Active
inhibition [28]: Active
inhibition [31]: Active
inhibition [37]: Active

Compound: CN1CCC(Nc2ccc3ncc(-c4cnn(-c5ncccc5F)c4)n3n2)CC1
logD at 12 h, 100 µM [2]: 2.9

Compound: CN1CCC(Nc2ccc3ncc(-c4cnn(-c5ccccc5)c4)n3n2)CC1
IC50 [1]: 71 nM

Compound: CN1CCC(Nc2ccc3ncc(-c4cnn(Cc5ccccc5F)c4)n3n2)CC1
logD at 12 h, 100 µM [2]: 3
IC50 [1]: 331 nM

The next lines start with results.

logD at 12 h, 100 µM [2]: 2.9
Compound: CN1CCC(Nc2ccc3ncc(-c4cnn(-c5ccc(F)cn5)c4)n3n2)CC1

logD at 12 h, 100 µM [2]: 2.9
Compound: CN1CCC(Nc2ccc3ncc(-c4cnn(-c5ccc(F)cc5F)c4)n3n2)CC1

logD at 12 h, 100 µM [2]: 2.9
Compound: Cc1cc(F)ccc1-n1cc(-c2cnc3ccc(NC4CCN(C)CC4)nn23)cn1

logD at 12 h, 100 µM [2]: 3.1
IC50 [1]: 20 nM
Papp at 5 h, up to 200 µM [38]: 11 ×10⁻⁶ cm/s
Compound: CN1CCC(Nc2ccc3ncc(-c4cnn(-c5cccc(F)c5)c4)n3n2)CC1
EC50 (Plasmodium falciparum): 394 nM
